Experiment [1] is filed under the species Homo sapiens. Briefly: Selectivity index, ratio of IC50 for human FBPase N125A mutant expressed in Escherichia coli BL21 (DE3) to IC50 for human FBPase expressed in Escherichia coli BL21 (DE3). The method, boiled down: (§1)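 IC50 values for each FBPase point mutant and for wild-type human FBPase came from the same malachite-green assay. The index is mutant IC50 divided by wild-type IC50.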

Experiment [2] concerns the target T1, Fructose-1,6-bisphosphatase 1 (Homo sapiens, UniProt P09467).
T1 sequence (P09467 whole entry): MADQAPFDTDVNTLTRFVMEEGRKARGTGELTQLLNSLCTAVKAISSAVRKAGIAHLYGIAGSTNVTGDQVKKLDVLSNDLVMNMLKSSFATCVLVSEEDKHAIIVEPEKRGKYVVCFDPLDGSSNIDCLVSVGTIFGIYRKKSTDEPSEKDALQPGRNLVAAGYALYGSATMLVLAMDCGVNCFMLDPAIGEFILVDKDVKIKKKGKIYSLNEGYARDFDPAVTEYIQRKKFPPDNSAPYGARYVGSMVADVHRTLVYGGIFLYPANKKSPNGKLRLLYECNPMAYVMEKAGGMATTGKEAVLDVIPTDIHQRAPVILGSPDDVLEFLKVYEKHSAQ
As to the kind of experiment: Inhibition of human FBPase expressed in Escherichia coli BL21 (DE3) using FBP as substrate incubated for 5 mins by malachite green dye based spectrophotometry.

The species named for experiment [3] is Homo sapiens. As to the kind of experiment: Selectivity index, ratio of IC50 for human FBPase C38S mutant expressed in Escherichia coli BL21 (DE3) to IC50 for human FBPase expressed in Escherichia coli BL21 (DE3). In a few lines: as §1
For experiment [4], the species on record is Homo sapiens. As to the kind of experiment: Selectivity index, ratio of IC50 for human FBPase C92S mutant expressed in Escherichia coli BL21 (DE3) to IC50 for human FBPase expressed in Escherichia coli BL21 (DE3). The method, boiled down:
as §1

The species entered for experiment [5] is Homo sapiens. As to the kind of experiment: Selectivity index, ratio of IC50 for human FBPase C116S mutant expressed in Escherichia coli BL21 (DE3) to IC50 for human FBPase expressed in Escherichia coli BL21 (DE3). The method, boiled down: as §1
The species named for experiment [6] is Homo sapiens. Briefly: Selectivity index, ratio of IC50 for human FBPase C128S mutant expressed in Escherichia coli BL21 (DE3) to IC50 for human FBPase expressed in Escherichia coli BL21 (DE3). In a few lines: as §1
Experiment [7] is filed under the species Homo sapiens. As to the kind of experiment: Selectivity index, ratio of IC50 for human FBPase C179S mutant expressed in Escherichia coli BL21 (DE3) to IC50 for human FBPase expressed in Escherichia coli BL21 (DE3). The method, boiled down:
as §1

Experiment [8] is filed under the species Homo sapiens. As to the kind of experiment: Selectivity index, ratio of IC50 for human FBPase C183S mutant expressed in Escherichia coli BL21 (DE3) to IC50 for human FBPase expressed in Escherichia coli BL21 (DE3). In a few lines: as §1
The species entered for experiment [9] is Homo sapiens. As to the kind of experiment: Selectivity index, ratio of IC50 for human FBPase C281S mutant expressed in Escherichia coli BL21 (DE3) to IC50 for human FBPase expressed in Escherichia coli BL21 (DE3). In a few lines: as §1
Experiment [10] is filed under the species Homo sapiens. Briefly: Selectivity index, ratio of IC50 for human FBPase S124A mutant expressed in Escherichia coli BL21 (DE3) to IC50 for human FBPase expressed in Escherichia coli BL21 (DE3). The method, boiled down: as §1
The species named for experiment [11] is Homo sapiens. Briefly: Selectivity index, ratio of IC50 for human FBPase R243A mutant expressed in Escherichia coli BL21 (DE3) to IC50 for human FBPase expressed in Escherichia coli BL21 (DE3). The method, boiled down: as §1
Experiment [12] is filed under the species Homo sapiens. As to the kind of experiment: Selectivity index, ratio of IC50 for human FBPase R254A mutant expressed in Escherichia coli BL21 (DE3) to IC50 for human FBPase expressed in Escherichia coli BL21 (DE3). The method, boiled down:
as §1

Experiment [13] is filed under the species Homo sapiens. Briefly: Selectivity index, ratio of IC50 for human FBPase Y258A mutant expressed in Escherichia coli BL21 (DE3) to IC50 for human FBPase expressed in Escherichia coli BL21 (DE3). The method, boiled down: as §1
Experiment [14] has as its target Fructose-1,6-bisphosphatase 1 (Homo sapiens, UniProt P09467, C129S). As to the kind of experiment: Inhibition of human FBPase C128S mutant expressed in Escherichia coli BL21 (DE3) using FBP as substrate incubated for 5 mins by malachite green dye based spectrophotometry. The method, boiled down:
(§2)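 Recombinant human FBPase (wild type or point mutants) was expressed in E. coli BL21 (DE3), purified and stored in 50% glycerol at -20 °C. Reactions ran 5 min at 37 °C, and released phosphate was read by malachite green.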

The target in experiment [15] is Fructose-1,6-bisphosphatase 1 (Homo sapiens, UniProt P09467, C93S). As to the kind of experiment: Inhibition of human FBPase C92S mutant expressed in Escherichia coli BL21 (DE3) using FBP as substrate incubated for 5 mins by malachite green dye based spectrophotometry. The method, boiled down:
as §2

The target of experiment [16] is Fructose-1,6-bisphosphatase 1 (Homo sapiens, UniProt P09467, C117S). Briefly: Inhibition of human FBPase C116S mutant expressed in Escherichia coli BL21 (DE3) using FBP as substrate incubated for 5 mins by malachite green dye based spectrophotometry. The method, boiled down: as §2
Fructose-1,6-bisphosphatase 1 (Homo sapiens, UniProt P09467, C117S), sequence (P09467 2-338 C117S limits assumed): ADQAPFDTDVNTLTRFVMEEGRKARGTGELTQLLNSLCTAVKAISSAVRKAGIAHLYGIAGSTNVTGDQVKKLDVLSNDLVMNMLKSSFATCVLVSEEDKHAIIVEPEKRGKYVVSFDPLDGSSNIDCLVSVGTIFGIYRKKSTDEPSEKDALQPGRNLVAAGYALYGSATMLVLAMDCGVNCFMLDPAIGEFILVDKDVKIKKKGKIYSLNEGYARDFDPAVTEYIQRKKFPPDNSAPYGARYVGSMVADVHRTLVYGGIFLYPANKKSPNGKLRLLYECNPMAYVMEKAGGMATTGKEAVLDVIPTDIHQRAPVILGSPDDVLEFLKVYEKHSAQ
The target of experiment [17] is Fructose-1,6-bisphosphatase 1 (Homo sapiens, UniProt P09467, C180S). Briefly: Inhibition of human FBPase C179S mutant expressed in Escherichia coli BL21 (DE3) using FBP as substrate incubated for 5 mins by malachite green dye based spectrophotometry. The method, boiled down: as §2
Fructose-1,6-bisphosphatase 1 (Homo sapiens, UniProt P09467, C180S), sequence (P09467 2-338 C180S limits assumed): as the sequence (P09467 2-338 C117S limits assumed) above, with S116C, C179S counted along it
Experiment [18] concerns the target Fructose-1,6-bisphosphatase 1 (Homo sapiens, UniProt P09467, C184S). Briefly: Inhibition of human FBPase C183S mutant expressed in Escherichia coli BL21 (DE3) using FBP as substrate incubated for 5 mins by malachite green dye based spectrophotometry. In a few lines:
as §2

The target in experiment [19] is Fructose-1,6-bisphosphatase 1 (Homo sapiens, UniProt P09467, C282S). Briefly: Inhibition of human FBPase C281S mutant expressed in Escherichia coli BL21 (DE3) using FBP as substrate incubated for 5 mins by malachite green dye based spectrophotometry. In a few lines: as §2
Fructose-1,6-bisphosphatase 1 (Homo sapiens, UniProt P09467, C282S), sequence (P09467 2-338 C282S limits assumed): as the sequence (P09467 2-338 C117S limits assumed) above, with S116C, C281S counted along it
Experiment [20] addresses Fructose-1,6-bisphosphatase 1 (Homo sapiens, UniProt P09467, S125A). As to the kind of experiment: Inhibition of human FBPase S124A mutant expressed in Escherichia coli BL21 (DE3) using FBP as substrate incubated for 5 mins by malachite green dye based spectrophotometry. The method, boiled down: as §2
Experiment [21] addresses Fructose-1,6-bisphosphatase 1 (Homo sapiens, UniProt P09467, N126A). As to the kind of experiment: Inhibition of human FBPase N125A mutant expressed in Escherichia coli BL21 (DE3) using FBP as substrate incubated for 5 mins by malachite green dye based spectrophotometry. In a few lines:
as §2

Experiment [22] deals with Fructose-1,6-bisphosphatase 1 (Homo sapiens, UniProt P09467, R244A). As to the kind of experiment: Inhibition of human FBPase R243A mutant expressed in Escherichia coli BL21 (DE3) using FBP as substrate incubated for 5 mins by malachite green dye based spectrophotometry. In a few lines:
as §2

Experiment [23] has as its target Fructose-1,6-bisphosphatase 1 (Homo sapiens, UniProt P09467, R255A). As to the kind of experiment: Inhibition of human FBPase R254A mutant expressed in Escherichia coli BL21 (DE3) using FBP as substrate incubated for 5 mins by malachite green dye based spectrophotometry. In a few lines: as §2
For experiment [24], the target named is Fructose-1,6-bisphosphatase 1 (Homo sapiens, UniProt P09467, Y259A). As to the kind of experiment: Inhibition of human FBPase Y258A mutant expressed in Escherichia coli BL21 (DE3) using FBP as substrate incubated for 5 mins by malachite green dye based spectrophotometry. In a few lines: as §2
Fructose-1,6-bisphosphatase 1 (Homo sapiens, UniProt P09467, Y259A), sequence (P09467 2-338 Y259A limits assumed): as the sequence (P09467 2-338 C117S limits assumed) above, with S116C, Y258A counted along it

The results in this text go back to ChEMBL document CHEMBL4311987, “Discovery of novel allosteric site and covalent inhibitors of FBPase with potent hypoglycemic effects” (Eur J Med Chem, 2019).

SMILES strings stand for the structures.

Fructose-1,6-bisphosphatase 1 (Homo sapiens, UniProt P09467, S125A), sequence (P09467 2-338 S125A limits assumed): as the sequence (P09467 2-338 C117S limits assumed) above, with S116C, S124A counted along it
Fructose-1,6-bisphosphatase 1 (Homo sapiens, UniProt P09467, C184S), sequence (P09467 2-338 C184S limits assumed): as the sequence (P09467 2-338 C117S limits assumed) above, with S116C, C183S counted along it
Fructose-1,6-bisphosphatase 1 (Homo sapiens, UniProt P09467, C93S), sequence (P09467 2-338 C93S limits assumed): as the sequence (P09467 2-338 C117S limits assumed) above, with C92S, S116C counted along it
Fructose-1,6-bisphosphatase 1 (Homo sapiens, UniProt P09467, N126A), sequence (P09467 2-338 N126A limits assumed): as the sequence (P09467 2-338 C117S limits assumed) above, with S116C, N125A counted along it
Fructose-1,6-bisphosphatase 1 (Homo sapiens, UniProt P09467, R255A), sequence (P09467 2-338 R255A limits assumed): as the sequence (P09467 2-338 C117S limits assumed) above, with S116C, R254A counted along it
Fructose-1,6-bisphosphatase 1 (Homo sapiens, UniProt P09467, C129S), sequence (P09467 2-338 C129S limits assumed): as the sequence (P09467 2-338 C117S limits assumed) above, with S116C, C128S counted along it
Fructose-1,6-bisphosphatase 1 (Homo sapiens, UniProt P09467, R244A), sequence (P09467 2-338 R244A limits assumed): as the sequence (P09467 2-338 C117S limits assumed) above, with S116C, R243A counted along it

Turning to `CCOC(=O)C(C)(C)Oc1ccc(F)c(/C=C/[N+](=O)[O-])c1`, the Ratio IC50 in the experiment listed under Homo sapiens [1] is 492; in the experiment filed under Homo sapiens [3], 1; in the experiment listed under Homo sapiens [4], 1; in the experiment listed under Homo sapiens [5], 1.6; in the experiment listed under Homo sapiens [6], greater than 820; in the experiment filed under Homo sapiens [7], 5.9. Further, the Ratio IC50 in the experiment listed under Homo sapiens [8] was determined as 1.6; in the experiment listed under Homo sapiens [9] it was 1.5; in the experiment filed under Homo sapiens [10] it was 39; in the experiment filed under Homo sapiens [11] it was 28; in the experiment listed under Homo sapiens [12], 20; in the experiment filed under Homo sapiens [13], 4.8. Further, the concentration for half-maximal inhibition (IC50) (usually the concentration that gives 50% inhibition) is 610 nM in [2]; greater than 500000 nM in experiment [14]; 640 nM in experiment [15]; 960 nM in experiment [16]; 3600 nM in experiment [17]; 970 nM in experiment [18]. Further, the IC50 in experiment [19] is 1300 nM; in [20] it was 24000 nM; in experiment [21] it was greater than 300000 nM; in [22] it was 17000 nM; in experiment [23], 12000 nM; in experiment [24], 2900 nM.
`N#Cc1ccc(/C=C/[N+](=O)[O-])cc1`: the Ratio IC50 in the experiment listed under Homo sapiens [1] was greater than 556; in the experiment listed under Homo sapiens [3] it was 1.4; in the experiment filed under Homo sapiens [4], 0.97; in the experiment listed under Homo sapiens [5], 0.94; in the experiment listed under Homo sapiens [6], greater than 1000; in the experiment listed under Homo sapiens [7], 1.2. Also, the Ratio IC50 in the experiment listed under Homo sapiens [8] came to 1.2; in the experiment filed under Homo sapiens [9], 1.7; in the experiment filed under Homo sapiens [10], 3.8; in the experiment listed under Homo sapiens [11] it was 1.9; in the experiment filed under Homo sapiens [12] it was 10; in the experiment filed under Homo sapiens [13], 4.2. For the same molecule, the IC50 in [2] was 360 nM; in experiment [14], greater than 350000 nM; in experiment [15] it was 340 nM; in experiment [16] it was 330 nM; in experiment [17], 430 nM; in experiment [18], 440 nM. Also, the 50% inhibitory concentration (IC50) in experiment [19] was 610 nM; in experiment [20], 1400 nM; in experiment [21], greater than 200000 nM; in experiment [22], 680 nM; in [23] it was 3600 nM; in experiment [24], 1500 nM.
As for `O=[N+]([O-])/C=C/c1cccc(F)c1`, the Ratio IC50 was greater than 625 in the experiment listed under Homo sapiens [1]; 3.8 in the experiment filed under Homo sapiens [3]; 1.9 in the experiment filed under Homo sapiens [4]; 3.4 in the experiment filed under Homo sapiens [5]; greater than 1010 in the experiment listed under Homo sapiens [6]; 2.8 in the experiment filed under Homo sapiens [7]. Moreover, the Ratio IC50 in the experiment filed under Homo sapiens [8] was found to be 2.8; in the experiment listed under Homo sapiens [9] it was 7.2; in the experiment filed under Homo sapiens [10] it was 37.8; in the experiment filed under Homo sapiens [11] it was 6.9; in the experiment listed under Homo sapiens [12] it was 26; in the experiment listed under Homo sapiens [13], 19. Moreover, the 50% inhibitory concentration (IC50) was 320 nM in [2]; greater than 350000 nM in experiment [14]; 620 nM in experiment [15]; 1100 nM in [16]; 890 nM in experiment [17]; 920 nM in experiment [18]. In addition, the concentration for half-maximal inhibition (IC50) is 2300 nM in [19]; 12000 nM in experiment [20]; greater than 200000 nM in experiment [21]; 2200 nM in experiment [22]; 8400 nM in experiment [23]; 19000 nM in experiment [24].
